Shown are actives, neighbours in structure and some others; about 2.7% of the full set was active somewhere.
pPAFAH inh = pPAFAH enzyme inhibitors, primary screen, biochemical, fluorescence polarization, human. recombinant pPAFAH, FP-rhodamine probe fluorescence polarization. AID 463082, 2010. inhibition, % at 3.39 µM. 330,000 compounds, 1.5% hits. Platelet-activating factor acetylhydrolase (Homo sapiens), Q13093;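 active = inhibition above the mean inhibition across the screen plus 3 SD, cut at about 25% in these data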;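 note: inhibitors block binding of the rhodamine activity-based probe so polarization drops; 0% = enzyme with DMSO and 100% = wells lacking pPAFAH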
ARFGAP1 inhibitor = inhibitors of rat ARFGAP1 GAP activity, primary screen, biochemical, fluorescence polarization, GDP tracer. ADP-ribosylation factor GTPase-activating protein 1 (Rattus norvegicus), Q62848. AID 651572, 2012. inhibition, % at 16.5 µM. Arfgap1-stimulated ARF1 GTP hydrolysis, GDP FP detection. 360,000 compounds, 0.26% hits;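 active = inhibition above a per-plate limit, mean inhibition of low control wells plus 3 SD, cut at about 25% in these data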;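 note: 0% = DMSO wells with enzyme and 100% = wells lacking Arfgap1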
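Replicates: Single well per compound | Assay system: Truncated rat Arfgap1 GAP domain | Control set: No-Arfgap1 wells (100%) versus DMSO full-reaction wells (0%) | Times: Enzyme reaction 120 min at 25 °C after 20 min preincubation | Reagent: Human ARF1(Δ1-17)-GTP substrate | Measured by: Tracer-displacement fluorescence polarization with EDTA stop, 620/688 nm | Measure: Percent inhibition of Arfgap1-stimulated GTP hydrolysis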
PAFAH1B3 inh = PAFAH1B3 enzyme inhibitors, primary screen, biochemical, fluorescence polarization, human | recombinant PAFAH1B3, FP-rhodamine probe | 340,000 compounds, 0.28% hits | inhibition, % at 3.39 µM;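 active = inhibition above the screen-wide average of all tested compounds plus 3 SD, cut at about 25% in these data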;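 note: 0% = enzyme with DMSO only and 100% = wells lacking PAFAH1B3 protein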
PAFAH2 inh = PAFAH2 enzyme inhibitors, primary screen, biochemical, fluorescence polarization, human; Platelet-activating factor acetylhydrolase 2, cytoplasmic (Homo sapiens), Q99487; recombinant PAFAH2, FP-rhodamine activity probe; inhibition, % at 3.39 µM; 340,000 compounds, 0.99% hits; AID 492956, 2010;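 active = inhibition above the mean over all tested compounds plus 3 SD, cut at about 30% in these data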;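 note: inhibitors block probe labeling of enzyme so polarization drops; 0% = enzyme with DMSO and 100% = wells lacking PAFAH2 protein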
ASAP1 GAP inh = inhibitors of human ASAP1 ArfGAP activity, primary screen, biochemical, fluorescence polarization; Arf-GAP with SH3 domain, ANK repeat and PH domain-containing protein 1 (Homo sapiens), …; ASAP1-stimulated ARF1 GTP hydrolysis, GDP FP detection; inhibition, % at 16.5 µM; 360,000 compounds, 0.19% hits; AID 624377, 2012; in the data active = inhibition above about 25%;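 note: 0% = vehicle with enzyme and substrate and 100% = no enzyme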
PAFAH1B2 FP inh = PAFAH1B2 enzyme inhibitors, primary screen, biochemical, fluorescence polarization, human; recombinant PAFAH1B2, FP-rhodamine activity probe; inhibition, % at 3.39 µM; 340,000 compounds, 1.2% hits; Platelet-activating factor acetylhydrolase IB subunit alpha2 (Homo sapiens), P68402;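 active = inhibition above the mean of all tested compounds plus 3 SD, cut at about 24% in these data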;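 note: 0% = enzyme with DMSO and 100% = wells lacking PAFAH1B2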
ARFGAP1 confirm = ARFGAP1 inhibitor hit confirmation, biochemical, fluorescence polarization, triplicate; shares compounds with ARFGAP1 inhibitor; ARFGAP1-stimulated ARF1 GTP hydrolysis, GDP tracer FP; inhibition, % at 16.5 µM; 890 compounds, 30% hits; AID 651608, 2012;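 active = average inhibition over triplicates above the hit cutoff set in the earlier primary screen, cut at about 25% in these data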;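 note: 0% = Arfgap1 plus ARF1-GTP with DMSO and 100% = wells lacking Arfgap1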
Target sequence (Q62848 whole entry, looked up): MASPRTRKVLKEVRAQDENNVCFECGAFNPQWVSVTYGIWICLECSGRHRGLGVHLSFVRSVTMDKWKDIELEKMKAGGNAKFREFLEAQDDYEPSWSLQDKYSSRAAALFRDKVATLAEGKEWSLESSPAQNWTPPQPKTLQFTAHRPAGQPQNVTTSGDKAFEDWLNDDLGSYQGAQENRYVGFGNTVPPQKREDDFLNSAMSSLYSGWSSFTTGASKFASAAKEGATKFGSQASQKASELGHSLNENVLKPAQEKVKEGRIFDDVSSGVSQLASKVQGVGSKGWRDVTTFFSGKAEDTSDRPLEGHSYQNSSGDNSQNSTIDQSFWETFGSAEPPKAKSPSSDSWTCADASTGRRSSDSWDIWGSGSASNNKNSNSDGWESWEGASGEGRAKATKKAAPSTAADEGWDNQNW
* marks the source's active call; other numbers are inactive results; x = no result shown.

SMILES | pPAFAH inh | ARFGAP1 inhibitor | PAFAH1B3 inh | PAFAH2 inh | ASAP1 GAP inh | PAFAH1B2 FP inh | ARFGAP1 confirm
CC(C)CNc1ncnc2c1ncn2[C@H]1CN(Cc2ccco2)C[C@@H](CO)O1 | x | -1 | x | x | -8 | x | x
CC(Oc1ccccc1)C(=O)Nc1ccc(S(=O)(=O)Nc2nccs2)cc1 (stereo not drawn) | -4 | 6 | 3 | 15 | 1 | 6 | x
C=CCNc1nc(NCCOC)c2sc(-c3ccccc3)cc2n1 | x | 28* | x | x | 0 | x | 40*
Cc1nc(-c2cccc(S(=O)(=O)N3CC(C)CC(C)C3)c2)cs1 (stereo not drawn) | 2 | 26* | 8 | 5 | -11 | 3 | 2
COc1ccc(C(=O)N2CCN(c3ccc(NC(=O)Cc4ccccc4)cc3)CC2)cc1 | 10 | 3 | 8 | 6 | -8 | 2 | x
Brc1ccc2nc(-c3ccc(CN4CCC5(CC4)CNc4ccccc45)cc3)c(-c3ccccc3)nc2c1 | x | 26* | x | x | 5 | x | 7
O=C1C(=Cc2ccco2)CCCC1=Cc1ccco1 | x | 3 | -1 | 10 | 9 | 2 | x
CCN(c1ccc(C)c(C)c1)S(=O)(=O)c1ccc2c(c1)CCN2C(=O)CCC(=O)O | 4 | 29* | 8 | 2 | 2 | 2 | -5
CCOc1ccccc1N1CCN(Cc2cccc(OC)c2O)CC1 | 0 | 2 | 7 | -2 | -5 | 1 | x
COCCNCc1nc2sc(C)c(-c3ccccc3)c2c(=O)[nH]1 | -2 | 28* | 7 | 1 | -3 | 4 | 1
Cc1cc(=O)oc(C)c1C(=O)N1CCN(C)CC1 | -2 | 25* | 4 | -1 | 13 | 5 | -1
COc1ccc2nc(NN=Cc3cccc(C)n3)cc(C)c2c1 | x | -5 | x | x | 21 | x | x
CC(C)C[C@H](NC(=O)C1CC1)C(=O)N1CCC[C@H]1C(=O)NCc1ccccc1 | x | -3 | x | x | -3 | x | x
Cc1ccc2[nH]c3c(=O)n(CC(=O)Nc4ccccc4N4CCN(C)CC4)ncc3c2c1 | -2 | 25* | 0 | -2 | 8 | 0 | 48*
COc1cc([N+](=O)[O-])ccc1NC(=O)COC(=O)c1ccc(NC(N)=O)cc1 | 2 | 29* | 0 | -3 | 14 | 0 | 20
O=C(COC(=O)c1ccc2ncsc2c1)NC(=O)c1ccccc1 | 3 | 1 | -5 | 4 | -7 | 5 | x
COC(=O)c1cc(C)[nH]c2c(C)cc3nc4ccccc4c3c12 | 0 | 41* | 11 | 7 | -1 | 2 | 14
COC(=O)C1=C(C)N(Cc2ccccc2C(F)(F)F)C(=NCc2ccc(OC)cc2)NC1c1ccc(C(F)(F)F)cc1 (stereo not drawn) | x | 8 | x | x | -15 | x | x
CCN1CCN(Cc2ccc(NC(=O)c3cc(NC(=O)C(=O)c4c[nH]c5ccccc45)cc(OC)c3)cc2C(F)(F)F)CC1 | -43 | 46* | -30 | -68 | 20 | -23 | 36*
Cc1cc([N+](=O)[O-])nn1Cc1ccc(C(=O)N/N=C/c2ccc(F)cc2)cc1 | 2 | 8 | 8 | 3 | -6 | 1 | x
COCCNC(=S)N(C)[C@H]1C[C@H]2c3[nH]c4c(-c5ccccc5)cccc4c3CCN2C[C@H]1[C@H](C)O | x | -1 | x | x | 7 | x | x
CC(C)(C)NC(=O)c1ccccc1NC(=O)c1ccc2c(c1)OCO2 | 2 | -1 | 6 | 3 | -5 | 0 | x
C[C@@H]1CN([C@@H](C)CO)C(=O)CCCn2cc(nn2)CO[C@H]1CN(C)C(=O)Nc1ccc(F)cc1 | x | 0 | x | x | 2 | x | x
Cc1ccc(CNC(=O)Cn2c(=O)c3sccc3n(Cc3ccc([N+](=O)[O-])cc3)c2=O)cc1 | 0 | 36* | -8 | -17 | 22 | -12 | 55*
